Where “and” joins values, the source holds several entries; their conditions need not be identical. Equal entries are not always repeated.
Columns and labels:
Mus musculus [1] = test: Compound was evaluated for antitumor activity (T/C) in PNX/109/TC carcinoma Xenograft, at a dosage 5 mg/kg on day 28; format: functional, organism-based; parameters: dose 5 mg/kg
Outline: (§1)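 PNX/109/TC (CH1) ovarian tumor fragments implanted subcutaneously in the flanks of nude mice. Once tumors were palpable, mice were randomized into 6 per treated group and 10 controls. Dosing was ip in arachis oil on days 0, 7, 14 and 21, at the MTD and two 2-fold dilutions, with tumor dimensions taken on days 0, 7, 14, 21 and 28. T/C is treated RTV over control RTV, with RTV relative to start volume.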

Mus musculus [2] = test: Compound was evaluated for antitumor activity (T/C) in HT1376 carcinoma Xenograft, at a dosage 12.5 mg/kg on day 7; format: functional, organism-based; parameters: dose 12.5 mg/kg
Outline: (§2)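 Subcutaneous HT1376 xenografts in nude mice, 6 per treated group and 10 controls. Intraperitoneal dosing as suspensions in 0.5% carboxymethylcellulose/0.9% saline on days 0, 7, 14, 21; tumors measured weekly to day 28. T/C = RTV of treated group / RTV of untreated control group; significance by t-test at the 5% level.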

Mus musculus [3] = test: Compound was evaluated for antitumor activity (T/C) in PNX/109/TC carcinoma Xenograft, at a dosage 5 mg/kg on day 21; format: functional, organism-based; parameters: dose 5 mg/kg; outline: as §1
Mus musculus [4] = test: Compound was evaluated for antitumor activity (T/C) in HT1376 carcinoma Xenograft, at a dosage 25 mg/kg on day 21; format: functional, organism-based; parameters: dose 25 mg/kg; outline: as §2
Mus musculus [5] = test: Compound was evaluated for antitumor activity (T/C) in PNX/109/TC carcinoma Xenograft, at a dosage 20 mg/kg on day 21; format: functional, organism-based; parameters: dose 20 mg/kg; outline: as §1
Mus musculus [6] = test: Compound was evaluated for antitumor activity (RTV) in PNX/109/TC carcinoma Xenograft, at a dosage 20 mg/kg on day 7; format: functional, organism-based; parameters: dose 20 mg/kg
Outline: (§3)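 PXN/109/TC (CH1) ovarian tumor fragments implanted subcutaneously in nude mice flanks; established palpable tumors, groups of 6 (controls 10). Dosed intraperitoneally as suspension in arachis oil on days 0, 7, 14, 21. Tumors measured days 0, 7, 14, 21, 28. RTV = 100(mean tumor volume at assessment)/(mean start volume).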

Mus musculus [7] = test: Compound was evaluated for antitumor activity (T/C) in PNX/109/TC carcinoma Xenograft, at a dosage 20 mg/kg on day 28; format: functional, organism-based; parameters: dose 20 mg/kg; outline: as §1
Mus musculus [8] = test: Compound was evaluated for antitumor activity (T/C) in PNX/109/TC carcinoma Xenograft, at a dosage 20 mg/kg on day 7; format: functional, organism-based; parameters: dose 20 mg/kg; outline: as §1
Mus musculus [9] = test: Compound was evaluated for antitumor activity (RTV) in PNX/109/TC carcinoma Xenograft, at a dosage 5 mg/kg on day 28; format: functional, organism-based; parameters: dose 5 mg/kg; outline: as §3
Mus musculus [10] = test: Compound was evaluated for antitumor activity (T/C) in PNX/109/TC carcinoma Xenograft, at a dosage 10 mg/kg on day 28; format: functional, organism-based; parameters: dose 10 mg/kg; outline: as §1
Mus musculus [11] = test: Compound was evaluated for antitumor activity (T/C) in HT1376 carcinoma Xenograft, at a dosage 6.25 mg/kg on day 21; format: functional, organism-based; parameters: dose 6.25 mg/kg
Outline: (§4)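 Nude mice carrying subcutaneous flank HT1376 fragments; treatment began once tumors were established and palpable, randomized into groups of 6 treated and 10 control mice. Dosing was ip as a suspension in 0.5% carboxymethylcellulose in 0.9% saline on days 0, 7, 14 and 21, at the MTD and two 2-fold dilutions. Tumors were measured on days 0-28. RTV = 100(mean volume at assessment)/(mean start volume); T/C = treated RTV/control RTV.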

[12] = Range is evaluated. (Highest IC50/Lowest IC50); format: functional
Mus musculus [13] = test: Compound was evaluated for antitumor activity (RTV) in HT1376 carcinoma Xenograft, at a dosage 6.25 mg/kg on day 14; format: functional, organism-based; parameters: dose 6.25 mg/kg
Outline: (§5)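 HT1376 tumor fragments implanted subcutaneously in nude mice flanks; mice with established palpable tumors randomized into groups of 6 (controls 10). Compounds given intraperitoneally as suspensions in 0.5% carboxymethylcellulose in 0.9% saline, on days 0, 7, 14 and 21. Tumor dimensions on days 0, 7, 14, 21, 28. RTV = 100(mean tumor volume at assessment)/(mean start volume).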

Mus musculus [14] = test: Compound was evaluated for antitumor activity (T/C) in PNX/109/TC carcinoma Xenograft, at a dosage 10 mg/kg on day 21; format: functional, organism-based; parameters: dose 10 mg/kg; outline: as §1
Mus musculus [15] = test: Compound was evaluated for antitumor activity (RTV) in HT1376 carcinoma Xenograft, at a dosage 12.5 mg/kg on day 21; format: functional, organism-based; parameters: dose 12.5 mg/kg; outline: as §5
Mus musculus [16] = test: Compound was evaluated for antitumor activity (RTV) in PNX/109/TC carcinoma Xenograft, at a dosage 10 mg/kg on day 14; format: functional, organism-based; parameters: dose 10 mg/kg; outline: as §3
Mus musculus [17] = test: Compound was evaluated for antitumor activity (RTV) in HT1376 carcinoma Xenograft, at a dosage 12.5 mg/kg on day 14; format: functional, organism-based; parameters: dose 12.5 mg/kg; outline: as §5
Mus musculus [18] = test: Compound was evaluated for antitumor activity (T/C) in PNX/109/TC carcinoma Xenograft, at a dosage 20 mg/kg on day 14; format: functional, organism-based; parameters: dose 20 mg/kg; outline: as §1
Mus musculus [19] = test: Compound was evaluated for antitumor activity (T/C) in PNX/109/TC carcinoma Xenograft, at a dosage 5 mg/kg on day 7; format: functional, organism-based; parameters: dose 5 mg/kg; outline: as §1
Mus musculus [20] = test: Compound was evaluated for antitumor activity (RTV) in PNX/109/TC carcinoma Xenograft, at a dosage 20 mg/kg on day 28; format: functional, organism-based; parameters: dose 20 mg/kg; outline: as §3
Mus musculus [21] = test: Compound was evaluated for antitumor activity (RTV) in PNX/109/TC carcinoma Xenograft, at a dosage 20 mg/kg on day 21; format: functional, organism-based; parameters: dose 20 mg/kg; outline: as §3
Mus musculus [22] = test: Compound was evaluated for antitumor activity (RTV) in HT1376 carcinoma Xenograft, at a dosage 6.25 mg/kg on day 7.; format: functional, organism-based; parameters: dose 6.25 mg/kg; outline: as §5
Mus musculus [23] = test: Compound was evaluated for antitumor activity (T/C) in HT1376 carcinoma Xenograft, at a dosage 25 mg/kg on day 28; format: functional, organism-based; parameters: dose 25 mg/kg; outline: as §4
Mus musculus [24] = test: Compound was evaluated for antitumor activity (RTV) in HT1376 carcinoma Xenograft, at a dosage 25 mg/kg on day 14; format: functional, organism-based; parameters: dose 25 mg/kg; outline: as §5
Mus musculus [25] = test: Compound was evaluated for antitumor activity (RTV) in PNX/109/TC carcinoma Xenograft, at a dosage 10 mg/kg on day 28; format: functional, organism-based; parameters: dose 10 mg/kg; outline: as §3
Mus musculus [26] = test: Compound was evaluated for antitumor activity (T/C) in HT1376 carcinoma Xenograft, at a dosage 25 mg/kg on day 7; format: functional, organism-based; parameters: dose 25 mg/kg; outline: as §4
Mus musculus [27] = test: Compound was evaluated for antitumor activity (RTV) in HT1376 carcinoma Xenograft, at a dosage 12.5 mg/kg on day 7; format: functional, organism-based; parameters: dose 12.5 mg/kg; outline: as §5
Mus musculus [28] = test: Compound was evaluated for antitumor activity (RTV) in HT1376 carcinoma Xenograft, at a dosage 6.25 mg/kg on day 28; format: functional, organism-based; parameters: dose 6.25 mg/kg; outline: as §5
Mus musculus [29] = test: Compound was evaluated for antitumor activity (T/C) in HT1376 carcinoma Xenograft, at a dosage 12.5 mg/kg on day 21; format: functional, organism-based; parameters: dose 12.5 mg/kg; outline: as §2
Mus musculus [30] = test: Compound was evaluated for antitumor activity (RTV) in HT1376 carcinoma Xenograft, at a dosage 25 mg/kg on day 21; format: functional, organism-based; parameters: dose 25 mg/kg; outline: as §5
Mus musculus [31] = test: Compound was evaluated for antitumor activity (T/C) in HT1376 carcinoma Xenograft, at a dosage 6.25 mg/kg on day 7; format: functional, organism-based; parameters: dose 6.25 mg/kg; outline: as §4
Mus musculus [32] = test: Compound was evaluated for antitumor activity (RTV) in PNX/109/TC carcinoma Xenograft, at a dosage 5 mg/kg on day 21; format: functional, organism-based; parameters: dose 5 mg/kg; outline: as §3
Mus musculus [33] = test: Compound was evaluated for antitumor activity (RTV) in HT1376 carcinoma Xenograft, at a dosage 6.25 mg/kg on day 21; format: functional, organism-based; parameters: dose 6.25 mg/kg; outline: as §5

Substance: Acetato[2-(dimethylamino)methyl]phenyl-C,N]gold-(III)
- T/C (Mus musculus [1]): 1.08
- T/C (Mus musculus [2]): 0.77
- T/C (Mus musculus [3]): 0.84
- T/C (Mus musculus [4]): 0.76
- T/C (Mus musculus [5]): 0.51
- RTV (Mus musculus [6]): 173
- T/C (Mus musculus [7]): 0.77
- T/C (Mus musculus [8]): 0.74
- RTV (Mus musculus [9]): 673
- T/C (Mus musculus [10]): 1.34
- T/C (Mus musculus [11]): 1.07
- Range [12]: 21.6 and 31
- RTV (Mus musculus [13]): 724
- T/C (Mus musculus [14]): 1.03
- RTV (Mus musculus [15]): 682
- RTV (Mus musculus [16]): 316
- RTV (Mus musculus [17]): 498
- T/C (Mus musculus [18]): 0.57
- T/C (Mus musculus [19]): 0.69
- RTV (Mus musculus [20]): 481
- RTV (Mus musculus [21]): 258
- RTV (Mus musculus [22]): 379
- T/C (Mus musculus [23]): 0.6
- RTV (Mus musculus [24]): 454
- RTV (Mus musculus [25]): 833
- T/C (Mus musculus [26]): 0.93
- RTV (Mus musculus [27]): 212
- RTV (Mus musculus [28]): 1670
- T/C (Mus musculus [29]): 0.77
- RTV (Mus musculus [30]): 671
- T/C (Mus musculus [31]): 1.37
- RTV (Mus musculus [32]): 423
- RTV (Mus musculus [33]): 953

Reference: ChEMBL document CHEMBL1129059, “Antitumor properties of some 2-[(dimethylamino)methyl]phenylgold(III) complexes” (J Med Chem, 1996)
